Data as given in paper PMC9476207 (ACS Omega, 2022).

Columns and labels:
Format in all cases: cell-based, human
[1] = tested on: A549 cells; assay: Loss of mitochondrial membrane potential; conditions: A549, 48 h
Method in brief: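 A549 cells (1 × 10^5/mL/well, six-well plates) were treated for 48 h with 1.5, 3.0 or 5.0 μM test compound; paclitaxel served as positive control. After an ice-cold PBS wash, cells took up rhodamine-123 (final 0.2 mM) for 20–30 min in the dark in the incubator. Cells were washed again and fluorescence was assessed qualitatively by microscopy.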

[2] = tested on: A549 cells; assay: Reactive oxygen species; conditions: 18f at 5, 3 and 1.5 μM, 48 h
Method in brief: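 A549 cells (1 × 10^5, six-well) were grown 24 h, then exposed to test compound at 1.5, 3 and 5 μM for 48 h. 0.05% H2O2 positive control was added 1 h before the end. Cells were PBS-washed and loaded with DCFH-DA (10 mM as printed) for 30 min in the dark, rewashed, and viewed by inverted fluorescence microscopy.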

[3] = tested on: A549 cells; assay: Apoptosis assay through DAPI staining; conditions: 18f at 5, 3 and 1.5 μM, 48 h, paclitaxel positive control

CC(=O)O[C@H]1C(=O)[C@@]2(C)[C@H]([C@H](OC(=O)c3ccccc3)[C@]3(O)C[C@H](OC(=O)[C@H](O)[C@@H](NC(=O)c4ccccc4)c4ccccc4)C(C)=C1C3(C)C)[C@]1(OC(C)=O)CO[C@@H]1C[C@@H]2O [paclitaxel]
loss of mitochondrial membrane potential (rhodamine-123 fluorescence) ([1]; 18f at 3.0 μM): quite similar
loss of mitochondrial membrane potential (rhodamine-123 fluorescence) ([1]; 18f at 5 μM, paclitaxel at its IC50 doses): maximum loss in the mitochondrial membrane potential
intracellular ROS (DCFDA fluorescence, qualitative) [2]: higher in the treated groups
nuclear morphological changes (DAPI staining) [3]: chromatin condensation, nuclear blebbing, and formation of apoptotic bodies
